Assay results: ChEMBL document CHEMBL1127344, “Tridentate ligands containing the SNS donor atom set as a novel backbone for the development of technetium brain-imaging agents” (J Med Chem, 1994)

Key:
[1] = species on record: Rattus norvegicus; assay: Tested for biodistribution of compound at 30 min in rat blood; type: ADME, organism-based; conditions: in vivo, 0.5 h
In short: (§1)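 Wistar rats under ether anesthesia were dosed through the femoral vein with 0.1 mL of 99mTc complex (3-6 μCi) and dissected 5-60 min pi. Tissue radioactivity was γ-counted against a 1% injected-dose standard and expressed as % dose/organ. Blood and muscle were calculated from sample weight assuming 7% and 43% of body weight.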

[2] = species on record: Rattus norvegicus; assay: Tested for biodistribution of compound at 30 min in rat heart; type: ADME, organism-based; conditions: in vivo, 0.5 h; in short: as §1
[3] = species on record: Rattus norvegicus; assay: Tested for biodistribution of compound at 30 min in rat lungs; type: ADME, organism-based, Lung; conditions: in vivo, 0.5 h
[4] = species on record: Rattus norvegicus; assay: Tested for biodistribution of compound at 30 min in rat muscle; type: ADME, organism-based, Muscle tissue; conditions: in vivo, 0.5 h
[5] = species on record: Rattus norvegicus; assay: Tested for biodistribution of compound at 30 min in rat s. intestine; type: ADME, organism-based; conditions: in vivo, 0.5 h
[6] = species on record: Rattus norvegicus; assay: Tested for biodistribution of compound at 30 min in rat spleen; type: ADME, organism-based; conditions: in vivo, 0.5 h
[7] = species on record: Mus musculus; assay: Tested for biodistribution of compound at 5 min in mice intestine; type: ADME, organism-based; conditions: in vivo
In short: (§2)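 Male Swiss albino mice, at least five per group, received HPLC-purified 99mTc complex by tail vein. The complex was reconstituted in 50% methanol (0.1 mL, 2-3 μCi). Mice were killed by cardiectomy under light ether at 1-60 min pi. Organs were weighed and γ-counted against a 1% injected-dose standard to give % dose/organ. Blood and muscle were taken as 7% and 43% of body weight.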

[8] = species on record: Mus musculus; assay: Tested for biodistribution of compound at 5 min in mice kidney; type: ADME, organism-based; conditions: in vivo; in short: as §2
[9] = species on record: Mus musculus; assay: Tested for biodistribution of compound at 5 min in mice liver; type: ADME, organism-based; conditions: in vivo; in short: as §2
[10] = species on record: Mus musculus; assay: Tested for biodistribution of compound at 5 min in mice lungs; type: ADME, organism-based, Lung; conditions: in vivo; in short: as §2
[11] = species on record: Mus musculus; assay: Tested for biodistribution of compound at 10 min in mice stomach; type: ADME, organism-based; conditions: in vivo
In short: (§3)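 Male Swiss albino mice, at least five per group, received 0.1 mL (2-3 μCi) of HPLC-purified 99mTc complex reconstituted in 50% methanol by tail vein. They were killed by cardiectomy under light ether anesthesia at set times (1-60 min pi). Organs were weighed and γ-counted against a 1% injected-dose standard to give % dose/organ. Blood and muscle were taken as 7% and 43% of body weight.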

[12] = species on record: Mus musculus; assay: Tested for biodistribution of compound at 10 min in mice urine; type: ADME, organism-based; conditions: in vivo; in short: as §3
[13] = species on record: Rattus norvegicus; assay: Tested for biodistribution of compound at 10 min in rat blood; type: ADME, organism-based; conditions: in vivo; in short: as §1
[14] = species on record: Rattus norvegicus; assay: Tested for biodistribution of compound at 10 min in rat brain; type: ADME, organism-based; conditions: in vivo; in short: as §1
[15] = species on record: Rattus norvegicus; assay: Tested for biodistribution of compound at 10 min in rat heart; type: ADME, organism-based; conditions: in vivo; in short: as §1
[16] = species on record: Mus musculus; assay: Tested for biodistribution of compound at 5 min in mice muscle; type: ADME, organism-based, Muscle tissue; conditions: in vivo; in short: as §2
[17] = species on record: Mus musculus; assay: Tested for biodistribution of compound at 5 min in mice stomach; type: ADME, organism-based; conditions: in vivo; in short: as §2
[18] = species on record: Mus musculus; assay: Tested for biodistribution of compound at 1 min in mice blood; type: ADME, organism-based; conditions: in vivo; in short: as §3
[19] = species on record: Mus musculus; assay: Tested for biodistribution of compound at 1 min in mice brain; type: ADME, organism-based; conditions: in vivo; in short: as §3
[20] = species on record: Mus musculus; assay: Tested for biodistribution of compound at 1 min in mice intestine; type: ADME, organism-based; conditions: in vivo; in short: as §3
[21] = species on record: Mus musculus; assay: Tested for biodistribution of compound at 1 min in mice lungs; type: ADME, organism-based, Lung; conditions: in vivo; in short: as §3
[22] = species on record: Mus musculus; assay: Tested for biodistribution of compound at 1 min in mice spleen; type: ADME, organism-based; conditions: in vivo; in short: as §3
[23] = species on record: Mus musculus; assay: Tested for biodistribution of compound at 10 min in mice blood; type: ADME, organism-based; conditions: in vivo; in short: as §3
[24] = species on record: Mus musculus; assay: Tested for biodistribution of compound at 10 min in mice brain; type: ADME, organism-based; conditions: in vivo; in short: as §3
[25] = species on record: Mus musculus; assay: Tested for biodistribution of compound at 10 min in mice heart; type: ADME, organism-based; conditions: in vivo; in short: as §3
[26] = species on record: Mus musculus; assay: Tested for biodistribution of compound at 10 min in mice liver; type: ADME, organism-based; conditions: in vivo; in short: as §3
[27] = species on record: Mus musculus; assay: Tested for biodistribution of compound at 10 min in mice lungs; type: ADME, organism-based, Lung; conditions: in vivo; in short: as §3
[28] = species on record: Mus musculus; assay: Tested for biodistribution of compound at 10 min in mice muscle; type: ADME, organism-based, Muscle tissue; conditions: in vivo; in short: as §3
[29] = species on record: Rattus norvegicus; assay: Tested for biodistribution of compound at 5 min in rat s. intestine; type: ADME, organism-based; conditions: in vivo
[30] = species on record: Rattus norvegicus; assay: Tested for biodistribution of compound at 60 min in rat stomach; type: ADME, organism-based; conditions: in vivo, 1 h
[31] = species on record: Rattus norvegicus; assay: Tested for biodistribution of compound at 10 min in rat muscle; type: ADME, organism-based, Muscle tissue; conditions: in vivo; in short: as §1
[32] = species on record: Mus musculus; assay: Tested for biodistribution of compound at 30 min in mice spleen; type: ADME, organism-based; conditions: in vivo, 0.5 h; in short: as §3
[33] = species on record: Mus musculus; assay: Tested for biodistribution of compound at 5 min in mice blood; type: ADME, organism-based; conditions: in vivo; in short: as §2
[34] = species on record: Mus musculus; assay: Tested for biodistribution of compound at 1 min in mice stomach; type: ADME, organism-based; conditions: in vivo; in short: as §3

[4-methoxythio)phenolato][N,N-bis(2-mercaptoethyl)-N',N'-diethylethylenediamine] oxotechnetium
Dose/organ [1]: 7.47% | Dose/organ [2]: 0.17% | Dose/organ [3]: 2.08% | Dose/organ [4]: 16.52% | Dose/organ [5]: 7.55% | Dose/organ [6]: 0.3% | Dose/organ [7]: 8.31% | Dose/organ [8]: 3.14% | Dose/organ [9]: 10.73% | Dose/organ [10]: 15.37% | Dose/organ [11]: 1.2% | Dose/organ [12]: 1.1% | Dose/organ [13]: 17.72% | Dose/organ [14]: 1.16% | Dose/organ [15]: 0.51% | Dose/organ [16]: 24.17% | Dose/organ [17]: 0.96% | Dose/organ [18]: 5.24% | Dose/organ [19]: 3.56% | Dose/organ [20]: 2.61% | Dose/organ [21]: 27.19% | Dose/organ [22]: 0.03% | Dose/organ [23]: 1.53% | Dose/organ [24]: 2.47% | Dose/organ [25]: 0.46% | Dose/organ [26]: 14.14% | Dose/organ [27]: 9.78% | Dose/organ [28]: 16.49% | Dose/organ [29]: 5.96% | Dose/organ [30]: 2.05% | Dose/organ [31]: 27.89% | Dose/organ [32]: 0.38% | Dose/organ [33]: 2.02% | Dose/organ [34]: 0.15%
